According to ChEMBL document CHEMBL4385642, “Optimization and biological evaluation of nicotinamide derivatives as Aurora kinase inhibitors” (Bioorg Med Chem, 2019):

Molecular target: Aurora kinase B (Homo sapiens) (UniProt Q96GD4)
Assay: Inhibition of Aurora B (unknown origin) at 0.2 uM pre-incubated for 10 mins before FAM-labeled peptide substrate addition by mobility shift assay relative to control
Conditions: not given

Aurora kinase B (Homo sapiens), sequence (Q96GD4 whole entry): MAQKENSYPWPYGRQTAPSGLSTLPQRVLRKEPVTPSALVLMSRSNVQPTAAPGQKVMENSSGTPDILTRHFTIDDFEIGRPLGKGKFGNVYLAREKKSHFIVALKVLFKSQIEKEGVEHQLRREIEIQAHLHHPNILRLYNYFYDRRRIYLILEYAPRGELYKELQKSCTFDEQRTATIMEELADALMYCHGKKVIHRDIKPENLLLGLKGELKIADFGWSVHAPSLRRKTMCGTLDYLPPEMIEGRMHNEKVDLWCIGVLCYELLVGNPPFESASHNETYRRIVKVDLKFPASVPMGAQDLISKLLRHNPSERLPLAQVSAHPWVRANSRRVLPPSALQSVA

SMILES	inhibition
COc1cc2nccc(Oc3ccc(NC(=O)c4c[nH]c(=O)cc4Nc4ccccc4)cc3)c2cc1OC	38.7%
COc1cc2nccc(Oc3ccc(NC(=O)c4cnc(Cl)cc4Nc4ccc(F)cc4)cc3)c2cc1OC	51.6%
COc1cc2nccc(Oc3ccc(NC(=O)c4cnc(Cl)cc4Nc4cccc(F)c4)cc3)c2cc1OC	49.6%
COc1cc2nccc(Oc3ccc(NC(=O)c4cnc(Cl)cc4Nc4ccc(Br)cc4F)cc3)c2cc1OC	31.6%

Other lines, results leading:

inhibition	SMILES
38.5%	COc1cc2nccc(Oc3ccc(NC(=O)c4cnc(Cl)cc4Nc4ccc(Cl)cc4)cc3)c2cc1OC
57.1%	COc1cc2nccc(Oc3ccc(NC(=O)c4cnc(Cl)cc4Nc4ccccc4Cl)cc3)c2cc1OC
50.1%	COc1cc2nccc(Oc3ccc(NC(=O)c4cnc(Cl)cc4Nc4ccccc4F)cc3)c2cc1OC
52.1%	COc1cc2nccc(Oc3ccc(NC(=O)c4cnc(Cl)cc4Nc4ccccc4)cc3)c2cc1OC
31.1%	COc1cc2nccc(Oc3ccc(NC(=O)c4cn(C)c(=O)cc4Nc4ccccc4)cc3)c2cc1OC

System: HeLa
Assay: Cytotoxicity in human HeLa cells assessed as reduction in cell viability incubated for 72 hrs by MTT assay
Assay type: functional, cell-based
Conditions: not given
Procedure, shortened: (§1)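 Cells in DMEM or RPMI 1640 with 10% FBS and 1% penicillin/streptomycin were seeded at 6 × 10^3/well and grown 24 h at 37 °C, 5% CO2. They were exposed 72 h to graded compound concentrations (DMSO under 0.1%). MTT (5 mg/mL, 10 µL) was added for 4 h at 37 °C and formazan dissolved in DMSO. A492 was read against a 630 nm reference, and IC50 came from concentration–response curves.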

SMILES	IC50
COc1cc2nccc(Oc3ccc(NC(=O)c4cnc(Cl)cc4Nc4ccc(Br)cc4F)cc3)c2cc1OC	> 20 µM

Molecular target: T1, Aurora kinase A (Homo sapiens) (UniProt O14965)
T1 sequence (whole entry): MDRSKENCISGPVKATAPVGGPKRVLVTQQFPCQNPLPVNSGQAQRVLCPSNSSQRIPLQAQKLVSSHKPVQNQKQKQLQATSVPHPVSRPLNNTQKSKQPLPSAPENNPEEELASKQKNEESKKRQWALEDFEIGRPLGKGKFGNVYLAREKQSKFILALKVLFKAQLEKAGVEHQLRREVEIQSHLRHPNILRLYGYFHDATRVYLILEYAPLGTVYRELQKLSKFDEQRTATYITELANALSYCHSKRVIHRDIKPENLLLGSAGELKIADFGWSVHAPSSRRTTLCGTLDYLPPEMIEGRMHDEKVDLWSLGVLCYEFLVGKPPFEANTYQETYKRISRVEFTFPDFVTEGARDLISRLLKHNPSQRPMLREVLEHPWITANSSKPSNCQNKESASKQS
Assay: Inhibition of Aurora A (unknown origin) at 0.2 uM pre-incubated for 10 mins before FAM-labeled peptide substrate addition by mobility shift assay relative to control
Conditions: not given

SMILES	inhibition
COc1cc2nccc(Oc3ccc(NC(=O)c4c[nH]c(=O)cc4Nc4ccccc4)cc3)c2cc1OC	29.9%
COc1cc2nccc(Oc3ccc(NC(=O)c4cnc(Cl)cc4Nc4ccc(F)cc4)cc3)c2cc1OC	47.1%
COc1cc2nccc(Oc3ccc(NC(=O)c4cnc(Cl)cc4Nc4cccc(F)c4)cc3)c2cc1OC	48.6%
COc1cc2nccc(Oc3ccc(NC(=O)c4cnc(Cl)cc4Nc4ccc(Br)cc4F)cc3)c2cc1OC	70%

Other lines, results leading:

inhibition	SMILES
51.9%	COc1cc2nccc(Oc3ccc(NC(=O)c4cnc(Cl)cc4Nc4ccc(Cl)cc4)cc3)c2cc1OC
68.3%	COc1cc2nccc(Oc3ccc(NC(=O)c4cnc(Cl)cc4Nc4ccccc4Cl)cc3)c2cc1OC
51.5%	COc1cc2nccc(Oc3ccc(NC(=O)c4cnc(Cl)cc4Nc4ccccc4F)cc3)c2cc1OC
48.2%	COc1cc2nccc(Oc3ccc(NC(=O)c4cnc(Cl)cc4Nc4ccccc4)cc3)c2cc1OC
40.9%	COc1cc2nccc(Oc3ccc(NC(=O)c4cn(C)c(=O)cc4Nc4ccccc4)cc3)c2cc1OC

System: SW-620
Assay: Cytotoxicity in human SW620 cells assessed as reduction in cell viability incubated for 72 hrs by MTT assay
Assay type: functional, cell-based
Conditions: SW-620, 72 h
Procedure, shortened: as §1

SMILES	IC50
COc1cc2nccc(Oc3ccc(NC(=O)c4cnc(Cl)cc4Nc4ccc(Cl)cc4)cc3)c2cc1OC	2.38 µM
COc1cc2nccc(Oc3ccc(NC(=O)c4cnc(Cl)cc4Nc4ccccc4Cl)cc3)c2cc1OC	3.6 µM
COc1cc2nccc(Oc3ccc(NC(=O)c4cnc(Cl)cc4Nc4ccccc4F)cc3)c2cc1OC	8.1 µM
COc1cc2nccc(Oc3ccc(NC(=O)c4c[nH]c(=O)cc4Nc4ccccc4)cc3)c2cc1OC	18.9 µM
COc1cc2nccc(Oc3ccc(NC(=O)c4cnc(Cl)cc4Nc4ccc(F)cc4)cc3)c2cc1OC	6.82 µM
COc1cc2nccc(Oc3ccc(NC(=O)c4cnc(Cl)cc4Nc4cccc(F)c4)cc3)c2cc1OC	5.1 µM
COc1cc2nccc(Oc3ccc(NC(=O)c4cnc(Cl)cc4Nc4ccc(Br)cc4F)cc3)c2cc1OC	2.45 µM
COc1cc2nccc(Oc3ccc(NC(=O)c4cnc(Cl)cc4Nc4ccccc4)cc3)c2cc1OC	1.92 µM
COc1cc2nccc(Oc3ccc(NC(=O)c4cn(C)c(=O)cc4Nc4ccccc4)cc3)c2cc1OC	4.43 µM

System: HT-29
Assay: Cytotoxicity in human HT-29 cells assessed as reduction in cell viability incubated for 72 hrs by MTT assay
Assay type: functional, cell-based
Conditions: HT-29, 72 h
Procedure, shortened: as §1

SMILES	IC50
COc1cc2nccc(Oc3ccc(NC(=O)c4cnc(Cl)cc4Nc4ccc(Br)cc4F)cc3)c2cc1OC	> 20 µM
